From ChEMBL document CHEMBL1124865, “Synthesis and biological evaluation of a series of parenteral 3'-quaternary ammonium cephalosporins” (J Med Chem, 1990)
In brackets after ≈: the same amount, converted by molar mass.

Key:
Format in all cases: functional
Enterobacter cloacae [1] = experiment: Antibacterial activity against Enterobacter cloacae 265A
Escherichia coli [2] = experiment: Antibacterial activity against Escherichia coli EC14
Escherichia coli [3] = experiment: Antibacterial activity against Escherichia coli TEM; conditions: Escherichia coli; read-out: MIC
Cavia porcellus = species: Cavia porcellus; experiment: In vitro relative anticholinergic potential in isolated guinea pig trachea
Outline: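 Guinea pig trachea in Krebs' solution at 37.5 °C, 95% O2/5% CO2, pH 7.4, 2 g resting tension. Cumulative carbachol log dose-response curve (3-fold steps) run before and 30 min after adding antagonist at 1 mM. […] Tukey test on log2 dose ratios.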

Klebsiella pneumoniae [4] = experiment: microbe, parasite or virus in culture
Klebsiella pneumoniae [5] = experiment: Antibacterial activity against Klebsiella pneumoniae X26
Pseudomonas aeruginosa [6] = experiment: Antibacterial activity against Pseudomonas aeruginosa X528
Pseudomonas aeruginosa [7] = experiment: Antibacterial activity against Pseudomonas aeruginosa PS18
Staphylococcus aureus [8] = experiment: Antibacterial activity against penicillin G susceptible Staphylococcus aureus
Streptococcus pneumoniae = experiment: Antibacterial activity against Streptococcus pneumoniae
Streptococcus pyogenes = experiment: Antibacterial activity against Streptococcus pyogenes
Enterococcus faecium = experiment: Antibacterial activity against Enterococcus faecium
Enterobacter cloacae [9] = experiment: Antibacterial activity against Enterobacter cloacae EB5
Pseudomonas aeruginosa [10] = experiment: In vivo efficacy against Pseudomonas aeruginosa infected mice treated at 1 hr and 5 hr post infection
Staphylococcus aureus [11] = experiment: In vivo efficacy against Staphylococcus aureus infected mice treated at 1 hr and 5 hr post infection
Escherichia coli [12] = experiment: In vivo efficacy against Escherichia coli infected mice treated at 1 hr and 5 hr post infection
Escherichia coli [13] = experiment: In vivo efficacy against Escherichia coli infections in mice
Pseudomonas aeruginosa [14] = experiment: In vivo efficacy against Pseudomonas aeruginosa infections in mice
Staphylococcus aureus [15] = experiment: In vivo efficacy against Staphylococcus aureus infections in mice
Staphylococcus aureus [16] = experiment: Antibacterial activity against penicillin G resistance Staphylococcus aureus
Serratia marcescens = experiment: Antibacterial activity against Serratia marcescens SE3
[17] = Enterobacter cloacae, read-out: MIC
[18] = Escherichia coli, read-out: MIC
[19] = Klebsiella pneumoniae, read-out: MIC
[20] = Pseudomonas aeruginosa, read-out: MIC
[21] = Staphylococcus aureus, read-out: MIC
[22] = Streptococcus pneumoniae, read-out: MIC
[23] = Streptococcus pyogenes, read-out: MIC
[24] = Enterococcus faecium, read-out: MIC
[25] = Pseudomonas aeruginosa, read-out: ED50
[26] = Staphylococcus aureus, read-out: ED50
[27] = Escherichia coli, read-out: ED50
[28] = Serratia marcescens, read-out: MIC

| Structure (SMILES) | MIC (Enterobacter cloacae [1]; [17]) [µg/mL] | MIC (Escherichia coli [2]; [18]) [µg/mL] | MIC (Escherichia coli [3]) [µg/mL] | MIC (Klebsiella pneumoniae [4]; [19]) [µg/mL] | MIC (Klebsiella pneumoniae [5]; [19]) [µg/mL] | MIC (Pseudomonas aeruginosa [6]; [20]) [µg/mL] | MIC (Pseudomonas aeruginosa [7]; [20]) [µg/mL] | MIC (Staphylococcus aureus [8]; [21]) [µg/mL] | MIC (Streptococcus pneumoniae; [22]) [µg/mL] | MIC (Streptococcus pyogenes; [23]) [µg/mL] | MIC (Enterococcus faecium; [24]) [µg/mL] | MIC (Enterobacter cloacae [9]; [17]) [µg/mL] | ED50 (Pseudomonas aeruginosa [10]; [25]) [mg/kg] | ED50 (Staphylococcus aureus [11]; [26]) [mg/kg] | ED50 (Escherichia coli [12]; [27]) [mg/kg] | MIC (Escherichia coli [13]; [18]) [µg/mL] | MIC (Pseudomonas aeruginosa [14]; [20]) [µg/mL] | MIC (Staphylococcus aureus [15]; [21]) [µg/mL] | ED50 (Escherichia coli [12]) [mg/kg] | MIC (Serratia marcescens) [µg/mL] | further results |
| --- | --- | --- | --- | --- | --- | --- | --- | --- | --- | --- | --- | --- | --- | --- | --- | --- | --- | --- | --- | --- | --- |
| CO/N=C(\C(=O)N[C@@H]1C(=O)N2C(C(=O)[O-])=C(C[n+]3ccc4c(c3)nc(C)n4C)CS[C@H]12)c1csc(N)n1 | 4 (≈ 7.37 µM) | 0.008 (≈ 0.0147 µM) | 0.008 (≈ 0.0147 µM) | 2 (≈ 3.69 µM) | 0.008 (≈ 0.0147 µM) | 4 (≈ 7.37 µM) | 8 (≈ 14.7 µM) | 2 (≈ 3.69 µM) | 0.008 (≈ 0.0147 µM) | 0.008 (≈ 0.0147 µM) | 128 (≈ 236 µM) | – | – | – | – | – | – | – | – | – | RAP (Cavia porcellus): 1 |
| CO/N=C(\C(=O)N[C@@H]1C(=O)N2C(C(=O)[O-])=C(C[n+]3ccc(C(N)=S)cc3)CS[C@H]12)c1csc(N)n1 | 8 (≈ 15 µM) | 0.03 (≈ 0.0562 µM) | 0.03 (≈ 0.0562 µM) | 8 (≈ 15 µM) | 0.03 (≈ 0.0562 µM) | 1 (≈ 1.87 µM) | 2 (≈ 3.75 µM) | 1 (≈ 1.87 µM) | 0.015 (≈ 0.0281 µM) | < 0.008 | > 128 | 0.125 (≈ 0.234 µM) | 7.2 | 1.4 | < 0.16 | 0.03 (≈ 0.0562 µM) | 8 (≈ 15 µM) | 1 (≈ 1.87 µM) | – | – | MIC (Staphylococcus aureus [16]; [21]): 2 µg/mL (≈ 3.75 µM); MIC (Serratia marcescens; [28]): 0.06 µg/mL (≈ 0.112 µM) |
| CO/N=C(\C(=O)N[C@@H]1C(=O)N2C(C(=O)[O-])=C(C[n+]3ccc(CC(=O)NO)cc3)CS[C@H]12)c1csc(N)n1 (stereo in doubt; 20) | – | – | – | – | – | – | – | – | – | – | – | – | – | – | – | – | – | – | <0.03 | 0.25 (≈ 0.457 µM) | MIC (Enterobacter cloacae [1]): 64 µg/mL (≈ 117 µM); MIC (Klebsiella pneumoniae [4]): 8 µg/mL (≈ 14.6 µM); ED50 (Pseudomonas aeruginosa [10]): 20 mg/kg; ED50 (Staphylococcus aureus [11]): 1.4 mg/kg; MIC (Escherichia coli [13]): 0.06 µg/mL (≈ 0.11 µM); MIC (Pseudomonas aeruginosa [14]): 8 µg/mL (≈ 14.6 µM); MIC (Pseudomonas aeruginosa [7]): 16 µg/mL (≈ 29.2 µM); MIC (Staphylococcus aureus [16]): 16 µg/mL (≈ 29.2 µM); MIC (Staphylococcus aureus [8]): 8 µg/mL (≈ 14.6 µM); MIC (Streptococcus pneumoniae): 0.06 µg/mL (≈ 0.11 µM); MIC (Streptococcus pyogenes): 0.06 µg/mL (≈ 0.11 µM); MIC (Enterococcus faecium): >128 µg/mL |
| CO/N=C(\C(=O)N[C@@H]1C(=O)N2C(C(=O)[O-])=C(C[n+]3ccc(CC(=O)NO)cc3)CS[C@H]12)c1csc(N)n1 (stereo in doubt; 21) | – | – | – | – | – | – | – | – | – | – | – | – | – | – | – | – | – | – | 0.07 | 0.06 (≈ 0.11 µM) | MIC (Enterobacter cloacae [1]): 16 µg/mL (≈ 29.2 µM); MIC (Enterobacter cloacae [9]): 0.125 µg/mL (≈ 0.228 µM); ED50 (Staphylococcus aureus [11]): 3.3 mg/kg; MIC (Staphylococcus aureus [15]): 2 µg/mL (≈ 3.65 µM); MIC (Pseudomonas aeruginosa [6]): 1 µg/mL (≈ 1.83 µM); MIC (Streptococcus pyogenes): 0.015 µg/mL (≈ 0.0274 µM) |
| CCC(CC)c1cc[n+](CC2=C(C(=O)[O-])N3C(=O)[C@@H](NC(=O)/C(=N\OC)c4csc(N)n4)[C@H]3SC2)cc1 | 16 (≈ 29.4 µM) | 0.125 (≈ 0.23 µM) | 0.06 (≈ 0.11 µM) | 8 (≈ 14.7 µM) | 0.03 (≈ 0.0551 µM) | 16 (≈ 29.4 µM) | 64 (≈ 118 µM) | 2 (≈ 3.67 µM) | 0.015 (≈ 0.0275 µM) | < 0.008 | > 128 | 0.5 (≈ 0.918 µM) | 11 | 2.5 | 0.5 | 0.125 (≈ 0.23 µM) | 64 (≈ 118 µM) | 4 (≈ 7.34 µM) | – | – | MIC (Staphylococcus aureus [16]; [21]): 4 µg/mL (≈ 7.34 µM); MIC (Serratia marcescens; [28]): 0.5 µg/mL (≈ 0.918 µM) |
| CO/N=C(\C(=O)N[C@@H]1C(=O)N2C(C(=O)[O-])=C(C[n+]3cccc4ccc(O)cc43)CS[C@H]12)c1csc(N)n1 | 8 (≈ 14.8 µM) | 0.06 (≈ 0.111 µM) | 0.125 (≈ 0.231 µM) | 4 (≈ 7.4 µM) | 0.03 (≈ 0.0555 µM) | 16 (≈ 29.6 µM) | 32 (≈ 59.2 µM) | 4 (≈ 7.4 µM) | 0.06 (≈ 0.111 µM) | 0.03 (≈ 0.0555 µM) | > 128 | 0.25 (≈ 0.462 µM) | > 50 | 4 | 0.05 | 0.06 (≈ 0.111 µM) | 16 (≈ 29.6 µM) | 4 (≈ 7.4 µM) | – | – | MIC (Staphylococcus aureus [16]; [21]): 8 µg/mL (≈ 14.8 µM); MIC (Serratia marcescens; [28]): 0.5 µg/mL (≈ 0.925 µM) |
| CO/N=C(\C(=O)N[C@@H]1C(=O)N2C(C(=O)[O-])=C(C[n+]3cccc(CC(=O)O)c3)CS[C@H]12)c1csc(N)n1 (stereo in doubt; 24) | – | – | – | – | – | – | – | – | – | – | – | – | – | – | – | – | – | – | 0.09 | 0.5 (≈ 0.939 µM) | MIC (Escherichia coli [2]): 0.125 µg/mL (≈ 0.235 µM); MIC (Klebsiella pneumoniae [4]): 8 µg/mL (≈ 15 µM); MIC (Klebsiella pneumoniae [5]): 0.06 µg/mL (≈ 0.113 µM); ED50 (Pseudomonas aeruginosa [10]): 17.4 mg/kg; MIC (Pseudomonas aeruginosa [14]): 16 µg/mL (≈ 30 µM); MIC (Pseudomonas aeruginosa [6]): 4 µg/mL (≈ 7.51 µM); MIC (Staphylococcus aureus [16]): 8 µg/mL (≈ 15 µM) |
| CO/N=C(\C(=O)N[C@@H]1C(=O)N2C(C(=O)[O-])=C(C[n+]3cccc(CC(=O)O)c3)CS[C@H]12)c1csc(N)n1 (stereo in doubt; 17) | – | – | – | – | – | – | – | – | – | – | – | – | – | – | – | – | – | – | <0.16 | 0.06 (≈ 0.113 µM) | MIC (Escherichia coli [2]): <0.008 µg/mL; MIC (Enterobacter cloacae [9]): 0.25 µg/mL (≈ 0.469 µM); MIC (Klebsiella pneumoniae [4]): 32 µg/mL (≈ 60.1 µM); ED50 (Staphylococcus aureus [11]): 6.2 mg/kg; MIC (Escherichia coli [13]): 0.03 µg/mL (≈ 0.0563 µM); MIC (Staphylococcus aureus [15]): 8 µg/mL (≈ 15 µM); MIC (Staphylococcus aureus [16]): 16 µg/mL (≈ 30 µM); MIC (Staphylococcus aureus [8]): 8 µg/mL (≈ 15 µM); MIC (Streptococcus pneumoniae): 0.03 µg/mL (≈ 0.0563 µM); MIC (Streptococcus pyogenes): 0.03 µg/mL (≈ 0.0563 µM) |
